Assay results reported in ChEMBL document CHEMBL3526056, “Characterization of in vitro glucuronidation clearance of a range of drugs in human kidney microsomes: comparison with liver and intestinal glucuronidation and impact of albumin” (Drug Metab Dispos, 2012).

Tests used:
[1] = Fraction unbound in human kidney microsomes at 1 uM after 30 to 60 mins by LC-MS/MS analysis; type: ADME
[2] = tested on: Liver microsome; test: Fraction metabolized glucuronidation in human liver microsomes in presence of UDP-glucuronosyltransferase; type: ADME
[3] = Glucuronidation clearance in human liver microsomes in presence of bovine serum albumin; type: ADME
[4] = Unbound intrinsic glucuronidation clearance in human kidney microsomes at 1 uM after 30 to 60 mins by LC-MS/MS analysis in presence of UDP-glucuronosyltransferase; type: ADME, microsome
How it was run: (§1)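 Alamethicin-activated pooled microsomes (HLM 150 donors; HKM 8; HIM 18). Drug at 1 μM final, preincubated 5 min at 37°C in 0.1 M phosphate pH 7.1 with 3.45 mM MgCl2, 1.15 mM EDTA, 115 μM saccharic acid lactone. Started with […] cofactor (5 mM final), 30–60 min. Cofactor-free controls. Parent depletion by LC-MS/MS, single-exponential k. Corrected by HLM-dialysis fu,inc. Duplicates; n=3 (HIM n=1).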

[5] = Fraction unbound in human plasma
[6] = target: T1, UDP-glucuronosyltransferase 1A3 (Homo sapiens, UniProt P35503); test: Drug metabolism in human intestinal microsomes assessed as UGT1A3-mediated unbound intrinsic glucuronidation clearance at 1 uM after 30 to 60 mins by LC-MS/MS analysis in presence of 1% bovine serum albumin; type: ADME, Intestine
T1 sequence (P35503 whole entry): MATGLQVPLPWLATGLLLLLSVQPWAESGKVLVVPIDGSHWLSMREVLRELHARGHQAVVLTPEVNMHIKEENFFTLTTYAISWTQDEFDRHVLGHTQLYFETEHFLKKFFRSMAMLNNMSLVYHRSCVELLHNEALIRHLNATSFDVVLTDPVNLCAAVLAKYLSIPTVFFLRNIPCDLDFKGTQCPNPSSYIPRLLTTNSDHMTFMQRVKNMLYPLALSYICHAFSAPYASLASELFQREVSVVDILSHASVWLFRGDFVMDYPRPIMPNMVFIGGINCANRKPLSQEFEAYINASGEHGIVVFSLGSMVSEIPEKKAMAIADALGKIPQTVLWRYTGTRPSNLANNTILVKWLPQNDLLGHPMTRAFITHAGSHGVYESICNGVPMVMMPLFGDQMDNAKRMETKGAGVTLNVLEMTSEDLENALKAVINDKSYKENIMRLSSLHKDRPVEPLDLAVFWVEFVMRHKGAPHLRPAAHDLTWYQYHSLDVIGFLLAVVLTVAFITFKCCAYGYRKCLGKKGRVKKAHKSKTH

[7] = tested on: Liver microsome; test: Unbound intrinsic glucuronidation clearance in human liver microsomes at 1 uM after 30 to 60 mins by LC-MS/MS analysis in presence of UDP-glucuronosyltransferase and 1% bovine serum albumin; type: ADME
[8] = target: T1, UDP-glucuronosyltransferase 1A3; test: Ratio of UGT1A3-mediated unbound intrinsic glucuronidation clearance in human intestinal microsomes to UGT1A3-mediated unbound intrinsic glucuronidation clearance in human liver microsomes at 1 uM; type: ADME
How it was run: (§2)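 Ratios of mean unbound CLint,UGT, each scaled per g tissue, between pooled liver, kidney and intestinal microsomes. Values come from 1 μM substrate-depletion assays in pH 7.1 phosphate at 37°C, run with or without BSA (1% for acids, 2% for bases/neutral drugs). Corrected for nonspecific binding. Kidney and liver n = 3; intestine n = 1; each in duplicate.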

[9] = Clearance in iv dosed human; type: ADME, organism-based; conditions: in vivo
[10] = tested on: Liver microsome; test: Fraction unbound in human liver microsomes at 1 uM after 30 to 60 mins by LC-MS/MS analysis in presence of 1% bovine serum albumin; type: ADME; conditions: microsomes, 1 µM
[11] = target: T1, UDP-glucuronosyltransferase 1A3; test: Drug metabolism in human intestinal microsomes assessed as UGT1A3-mediated unbound intrinsic glucuronidation clearance at 1 uM after 30 to 60 mins by LC-MS/MS analysis; type: ADME, Intestine
[12] = Unbound intrinsic glucuronidation clearance in human kidney microsomes at 1 uM after 30 to 60 mins by LC-MS/MS analysis in presence of UDP-glucuronosyltransferase and 1% bovine serum albumin; type: ADME, microsome
[13] = target: T1, UDP-glucuronosyltransferase 1A3; test: Drug metabolism in human liver microsomes assessed as UGT1A3-mediated unbound intrinsic glucuronidation clearance at 1 uM after 30 to 60 mins by LC-MS/MS analysis in presence of 1% bovine serum albumin; type: ADME
[14] = tested on: Liver microsome; test: Fraction metabolized glucuronidation in human liver microsomes in presence of UDP-glucuronosyltransferase and bovine serum albumin; type: ADME
[15] = Fraction unbound in human intestinal microsomes at 1 uM after 30 to 60 mins by LC-MS/MS analysis; type: ADME, Intestine, Microsome
[16] = target: T1, UDP-glucuronosyltransferase 1A3; test: Drug metabolism in human liver microsomes assessed as UGT1A3-mediated unbound intrinsic glucuronidation clearance at 1 uM after 30 to 60 mins by LC-MS/MS analysis; type: ADME
[17] = target: T1, UDP-glucuronosyltransferase 1A3; test: Ratio of UGT1A3-mediated unbound intrinsic glucuronidation clearance in human kidney microsomes to UGT1A3-mediated unbound intrinsic glucuronidation clearance in human intestinal microsomes at 1 uM; type: ADME; how it was run: as §2
[18] = Ratio of unbound intrinsic glucuronidation clearance in human kidney microsomes in presence of 1% bovine serum albumin to unbound intrinsic glucuronidation clearance in human kidney microsomes in absence of bovine serum albumin; type: ADME, microsome
How it was run: (§3)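 Unbound intrinsic glucuronidation clearance measured by parent-drug depletion in intestinal or kidney microsomes, once with 1% BSA and once without, under otherwise matched conditions (1 μM drug, pH 7.1 phosphate, 5 mM cofactor, 37°C). Each value was corrected for fu,inc. The ratio is the mean clearance with BSA over the mean without.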

[19] = Glucuronidation clearance in human liver microsomes; type: ADME
[20] = Ratio of unbound intrinsic glucuronidation clearance in human intestinal microsomes in presence of 1% bovine serum albumin to unbound intrinsic glucuronidation clearance in human intestinal microsomes in absence of bovine serum albumin; type: ADME, Intestine, Microsome; how it was run: as §3
[21] = target: T1, UDP-glucuronosyltransferase 1A3; test: Ratio of UGT1A3-mediated unbound intrinsic glucuronidation clearance in human kidney microsomes to UGT1A3-mediated unbound intrinsic glucuronidation clearance in human liver microsomes at 1 uM; type: ADME; how it was run: as §2
[22] = target: T1, UDP-glucuronosyltransferase 1A3; test: Ratio of UGT1A3-mediated unbound intrinsic glucuronidation clearance in human intestinal microsomes to UGT1A3-mediated unbound intrinsic glucuronidation clearance in human liver microsomes at 1 uM in presence of 1% bovine serum albumin; type: ADME; how it was run: as §2
[23] = tested on: Liver microsome; test: Ratio of unbound intrinsic glucuronidation clearance in human liver microsomes in presence of 1% bovine serum albumin to unbound intrinsic glucuronidation clearance in human liver microsomes in absence of bovine serum albumin; type: ADME
How it was run: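 Ratio of mean unbound CLint,UGT in pooled human liver microsomes with 1% BSA to that without BSA. Both come from 1 μM depletion assays at 37°C in pH 7.1 phosphate buffer, with parent drug measured by LC-MS/MS. BSA runs were quenched in double-volume ice-cold acetonitrile. Each condition was corrected by its own equilibrium-dialysis fu,inc. n = 3, duplicates.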

[24] = target: T1, UDP-glucuronosyltransferase 1A3; test: Ratio of UGT1A3-mediated unbound intrinsic glucuronidation clearance in human kidney microsomes to UGT1A3-mediated unbound intrinsic glucuronidation clearance in human intestinal microsomes at 1 uM in presence of 1% bovine serum albumin; type: ADME; how it was run: as §2
[25] = target: T1, UDP-glucuronosyltransferase 1A3; test: Drug metabolism in human kidney microsomes assessed as UGT1A3-mediated unbound intrinsic glucuronidation clearance at 1 uM after 30 to 60 mins by LC-MS/MS analysis in presence of 1% bovine serum albumin; type: ADME
[26] = Fraction unbound in human liver microsomes at 1 uM after 30 to 60 mins by LC-MS/MS analysis; type: ADME
[27] = target: T1, UDP-glucuronosyltransferase 1A3; test: Drug metabolism in human kidney microsomes assessed as UGT1A3-mediated unbound intrinsic glucuronidation clearance at 1 uM after 30 to 60 mins by LC-MS/MS analysis; type: ADME
How it was run: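 Pooled human kidney microsomes (8 donors), alamethicin-activated. […] Started with cofactor (5 mM in incubation) and run 30–60 min. Parent depletion measured by LC-MS/MS; single-exponential k; corrected by equilibrium-dialysis fu,inc. Duplicates, three occasions.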

[28] = Unbound intrinsic glucuronidation clearance in human intestinal microsomes at 1 uM after 30 to 60 mins by LC-MS/MS analysis in presence of UDP-glucuronosyltransferase; type: ADME, Intestine, Microsome; how it was run: as §1
[29] = Unbound intrinsic glucuronidation clearance in human intestinal microsomes at 1 uM after 30 to 60 mins by LC-MS/MS analysis in presence of UDP-glucuronosyltransferase and 1% bovine serum albumin; type: ADME, Intestine, Microsome
[30] = tested on: Liver microsome; test: Unbound intrinsic glucuronidation clearance in human liver microsomes at 1 uM after 30 to 60 mins by LC-MS/MS analysis in presence of UDP-glucuronosyltransferase; type: ADME; how it was run: as §1
[31] = target: T1, UDP-glucuronosyltransferase 1A3; test: Ratio of UGT1A3-mediated unbound intrinsic glucuronidation clearance in human kidney microsomes to UGT1A3-mediated unbound intrinsic glucuronidation clearance in human liver microsomes at 1 uM in presence of 1% bovine serum albumin; type: ADME; how it was run: as §2

## CCCc1nc2c(C)cc(-c3nc4ccccc4n3C)cc2n1Cc1ccc(-c2ccccc2C(=O)O)cc1
[1]
  fraction unbound at 1 µM: 0.48
[2]
  Drug metabolism: 1
[3]
  CLhep predicted: 9.93 mL/min/kg
[4]
  CL free: 9.72 µL/min/mg
[5]
  fraction unbound: 0.005
[6]
  CL free: 1.88 mL/min/g
[7]
  CL free: 395 µL/min/mg
[8]
  Ratio: 0.142
[9]
  clearance: 12.3 mL/min/kg
[10]
  Fu: 0.07
[11]
  CL free: 0.438 mL/min/g
[12]
  CL free: 34.3 µL/min/mg
[13]
  CL free: 15.8 mL/min/g
[14]
  Drug metabolism: 1
[15]
  fraction unbound at 1 µM: 0.48
[16]
  CL free: 3.08 mL/min/g
[17]
  Ratio: 0.284
[18]
  Ratio: 1.6
[19]
  CLhep predicted: 9.93 mL/min/kg
[20]
  Ratio: 1.6
[21]
  Ratio: 0.04
[22]
  Ratio: 0.119
[23]
  Ratio: 1.6
[24]
  Ratio: 0.233
[25]
  CL free: 0.439 mL/min/g
[26]
  fraction unbound at 1 µM: 0.65
[27]
  CL free: 0.124 mL/min/g
[28]
  CL free: 21.3 µL/min/mg
[29]
  CL free: 91.4 µL/min/mg
[30]
  CL free: 76.9 µL/min/mg
[31]
  Ratio: 0.028
